Assay outcomes (PubChem)
This is a sample that favours compounds with a hit; in the whole collection about 2.6% have one here.
PRMT1 inh: PRMT1 (human) inhibition, primary screen; Q99873; recombinant PRMT1, activity-based probe fluorescence polarization; inhibition, % at 2.79 µM; 1.3% of 370,000 active;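 active means inhibition above about 21% made by adding two undisclosed values, limit read from the data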
Target sequence (Q99873 whole entry, looked up): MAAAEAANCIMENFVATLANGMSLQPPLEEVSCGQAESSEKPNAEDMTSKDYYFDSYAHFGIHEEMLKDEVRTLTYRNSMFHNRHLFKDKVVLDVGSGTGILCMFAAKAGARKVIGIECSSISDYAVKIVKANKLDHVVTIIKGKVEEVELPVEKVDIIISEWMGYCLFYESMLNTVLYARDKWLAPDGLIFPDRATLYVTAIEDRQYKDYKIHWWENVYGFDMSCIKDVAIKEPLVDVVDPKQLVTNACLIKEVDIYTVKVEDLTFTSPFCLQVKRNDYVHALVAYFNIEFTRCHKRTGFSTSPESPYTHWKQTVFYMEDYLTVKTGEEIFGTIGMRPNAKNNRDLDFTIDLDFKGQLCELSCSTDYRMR
TDP2 inh: blocks human TDP2 phosphodiesterase activity; O95551; recombinant TDP2, T5PNP hydrolysis, p-nitrophenol absorbance 415 nm; inhibition, % at 12.8 µM; 0.34% of 370,000 active;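 active means inhibition above the mean of all tested compounds plus 3 SD, set per campaign, cut at about 25% in these data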;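 further: 0% = DMSO with enzyme and 100% = buffer with substrate but no TDP2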
Target sequence (O95551 whole entry, looked up): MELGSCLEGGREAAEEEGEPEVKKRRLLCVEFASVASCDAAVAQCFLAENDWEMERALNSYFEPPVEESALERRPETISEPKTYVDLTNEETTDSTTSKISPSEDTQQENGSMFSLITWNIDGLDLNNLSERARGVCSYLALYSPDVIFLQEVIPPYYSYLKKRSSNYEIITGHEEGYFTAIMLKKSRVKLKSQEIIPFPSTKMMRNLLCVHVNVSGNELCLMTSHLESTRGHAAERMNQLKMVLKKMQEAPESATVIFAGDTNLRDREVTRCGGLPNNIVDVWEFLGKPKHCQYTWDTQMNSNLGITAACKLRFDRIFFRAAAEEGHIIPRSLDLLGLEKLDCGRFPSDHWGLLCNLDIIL
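System – recombinant human TDP2 · Amount – 120 nM TDP2 per well · Buffer or medium – Mg2+-containing Tris-HCl buffer, pH 7.5 · Reagent – T5PNP substrate, 5 mM · Dosing – 12.8 µM single point, 1% DMSO · Incubation – 2 h at 37 °C · Measured by – epi absorbance · Read-out basis – percent inhibition · Benchmarks – high control without enzyme, low control DMSO plus TDP2 · Repeats – singlicate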
PAD4 FP inh: inhibitors of human PAD4; 0.41% of 330,000 active; recombinant PAD4, RCA probe fluorescence polarization; inhibition, % at 6.36 µM; Q9UM07; AID 485272;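 active means percent inhibition above a cutoff equal to the mean of all tested compounds plus 3 SD, cut at about 15% in these data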;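 further: 0% = PAD4 with RCA probe and DMSO and 100% = probe without PAD4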
Apaf1 inhib: inhibitors of human Apaf-1 apoptosome; O14727; reconstituted apoptosome caspase-3 activity, DEVD-Rh110 fluorescence; inhibition, % at 20 µM; 0.71% of 330,000 active; active means inhibition of at least 40% at 20 µM;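 further: plate controls were DMSO wells for no effect and DEVD-CHO caspase inhibitor wells for full effect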
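System – cell-free apoptosome with Apaf-1, procaspase-3 and caspase-9 · Buffer or medium – pH 7.5 Hepes buffer with CHAPS, BSA, DTT · Also added – cytochrome c with DEVD-Rh110 · Times – 30 min compound preincubation, 50 min activation, room temperature · Technique – Rh110 fluorescence intensity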
GSTO1 counter: blocks human GSTO1 in RBBP9 counter-screen | 1.1% of 300,000 active | P78417 | inhibition, % at 5.96 µM | recombinant GSTO1, activity-based probe fluorescence polarization;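 active means inhibition above the campaign mean inhibition plus 3 SD, cut at about 35% in these data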;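 further: 0% = GSTO1-1 with DMSO and 100% = wells lacking GSTO1-1 enzyme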
PAD4 FP conf: PAD4 (human) inhibition, confirmed | shares compounds with PAD4 FP inh | recombinant PAD4, RCA probe fluorescence polarization | inhibition, % at 6.36 µM | 28% of 1,200 active | AID 488796;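 active means mean inhibition across replicates above the hit cutoff set by the earlier primary screen, cut at about 15% in these data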;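 further: inhibitors block active-site labeling by the probe so polarization falls; 0% = PAD4 with probe and DMSO and 100% = probe without PAD4 enzyme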
Apaf-1 inh conf2: Apaf-1 inhibition, single-dose confirmed; 25% of 1,800 active; reconstituted apoptosome, caspase-3 DEVD-Rh110 fluorescence; shares compounds with Apaf1 inhib; AID 504614; inhibition, % at 20 µM;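 active means mean inhibition of at least 40% at 20 µM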;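 further: plate controls were DMSO wells for no effect and DEVD-CHO caspase inhibitor control wells for full effect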
Rh110 quench: Rh110 signal interference in Apaf-1 inhibitor counter-screen; shares compounds with Apaf1 inhib; Rh110 fluorescence interference, quenched caspase reaction; 1,800 tested, under 10 active; activation (fluorescence interference), % at 20 µM;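 active means signal rise of 40% or more at 20 µM, treated as a fluorescence artifact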
Apaf1 inh interf: shows fluorescence interference in the Apaf-1 inhibitor assay format; shares compounds with Apaf1 inhib; fluorescence interference counterscreen, Apaf-1 assay format; IC50, µM; 460 tested, under 10 active; AID 588538; call rule not given here
TDP2 confirm: confirmation of human TDP2 inhibitors | recombinant human TDP2, absorbance read-out | 22% of 1,100 active | shares compounds with TDP2 inh | inhibition, % at 12.8 µM | AID 743263; in the data active means inhibition above about 25%;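 further: 0% = vehicle with enzyme and 100% = no enzyme buffer only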
Active calls of the source: *; · = no result given.

SMILES | PRMT1 inh | TDP2 inh | PAD4 FP inh | Apaf1 inhib | GSTO1 counter | PAD4 FP conf | TDP2 confirm | others
CCc1nnc(N/N=C/c2ccc(O)c(OC)c2)n1N | 0 | 79* | 38* | -11 | 20 | 2 | 14
COc1cccc(NC(=O)c2ccccc2-c2ccccc2C(=O)O)c1 | -2 | -1 | 18* | 4 | -2 | 0 | ·
CCc1nnc(N/N=C/c2c(Cl)cccc2Cl)n1N | -2 | 60* | 21* | -13 | 16 | 2 | 11
CCN(CC(=O)Nc1ccc2c(c1)OCCO2)C(=O)/C=C/c1cccc(OC)c1OC | -1 | -3 | -5 | 11 | 9 | · | ·
CCOC(=O)c1ccc(-n2[nH]c(-c3ccccc3)cc2=O)cc1 | 0 | 35* | 40* | 43* | 36* | -16 | · | Apaf-1 inh conf2=25;Rh110 quench=1
S=c1[nH]nc(-c2cc(-c3ccccc3)n[nH]2)n1/N=C/c1cccc(Cl)c1 | 8 | 2 | 16* | 26 | 4 | 9 | ·
C=CCN(C(=O)CSC1=NC(=O)CN1C(C)=O)c1nc(C)c(-c2ccccc2)s1 | 5 | 5 | -2 | 4 | -18 | · | ·
CC(C)(C)N(Cc1cn(CC2CCCCC2)nn1)S(=O)(=O)c1ccc(F)cc1Br | 2 | -9 | · | · | · | · | ·
Nc1ccc(N2CCOCC2)c2nonc12 | 40* | 92* | 81* | 84* | 86* | -8 | 36* | Apaf-1 inh conf2=33;Rh110 quench=-6
Cc1[nH]n(-c2ccccc2)c(=O)c1C(c1cccc([N+](=O)[O-])c1O)c1c(C)[nH]n(-c2ccccc2)c1=O | 4 | 84* | 64* | 88* | 64* | -1 | 3 | Apaf-1 inh conf2=27;Rh110 quench=4
COC(=O)c1cc(NC(=O)CSC2=NCCS2)cc(C(=O)OC)c1 | 17 | -10 | 18* | -5 | -3 | 15* | ·
CS(=O)(=O)c1cccc(C(=O)Nc2cccc(-c3nc4ccccc4[nH]3)c2)c1 | 4 | 25* | 20* | -1 | -23 | 16* | 7
CC1C(O)=C(c2ccccc2)P(=O)(Cc2ccccc2)C1C (stereo unspecified) | 1 | -4 | · | · | · | · | ·
CCCCCCNC(=O)c1cn(CC)c2cc(N3CCN(C)CC3)c(F)cc2c1=O | 0 | 3 | -2 | 17 | -9 | · | ·
N/C(Cc1ccc(Cl)cc1Cl)=N\OC(=O)c1ccccc1F | 4 | -5 | -4 | 12 | 3 | · | ·
COc1cc(/C=N/Nc2nncn2N)ccc1OCc1c(C)no[n+]1[O-] | 3 | 68* | 45* | -4 | 16 | -9 | 6
CC(=O)NC1=NN(c2ccccc2)C(=O)C1 | 1 | 55* | 43* | 15 | 13 | 3 | 5
Cc1cc(C(C)(C)C)cc(C)c1C(=O)O | 4 | -3 | 1 | 1 | -6 | · | ·
CC(=O)NN1C(=O)c2ccc3c4c(ccc(c24)C1=O)C(=O)N(NC(C)=O)C3=O | -1 | 16 | 136* | 22 | 37* | 143* | ·
COc1ccc(C(=O)CSc2nnc(-c3ccc(C(C)(C)C)cc3)n2C)cc1 | -1 | 1 | · | · | · | · | ·
COC(=O)[C@@]12C[C@@H](CC(=O)N3CCCCC3)C(=O)N(Cc3ccco3)C1=CCC(C)(C)C2 | -4 | 6 | · | · | · | · | ·
CCCC1CCC2(CCCN2CCOC(=S)Nc2ccccc2OC)CC1 (stereo unspecified) | 19 | -10 | · | · | · | · | ·
c1ccc(Nc2cc(Nc3ccccc3)[nH]n2)cc1 | 8 | 75* | 31* | 5 | 4 | 8 | 6
Nc1ccc(OC(=O)Nc2ccc(O)cc2)cc1 | 3 | 30* | 73* | 16 | 59* | -11 | 12
CC(C)c1cc(C(C)C)c(S(=O)(=O)N2CCCC(C(=O)N3CCN(Cc4ccccc4)CC3)C2)c(C(C)C)c1 (stereo unspecified) | -1 | -1 | · | · | · | · | ·
SMILES | PRMT1 inh | TDP2 inh | PAD4 FP inh | Apaf1 inhib | GSTO1 counter | PAD4 FP conf | TDP2 confirm | others
Cc1nn(-c2cccc(Cl)c2)c2c1C(c1cccnc1)C(C#N)=C(N)O2 (stereo unspecified) | 2 | 60* | 62* | 32 | 7 | -8 | 7
COc1cc(/C=C2\C(=O)N(CCC#N)N=C2C)c(Br)cc1OC(C)C | 1 | 23 | 71* | 79* | 36* | 1 | · | Apaf-1 inh conf2=28;Rh110 quench=0
COc1cc(C2C(C#N)=C(N)Oc3n[nH]c(-c4cccnc4)c32)ccc1OCC(N)=O (stereo unspecified) | -6 | 52* | 21* | 0 | 14 | 5 | -3
COc1ccc(C2=Nn3c(nnc3-c3cccnc3)SC2)cc1OC | -2 | 2 | 22* | 13 | -2 | 7 | ·
Cn1c(COc2ccccc2)nnc1SCCSc1nnc(COc2ccccc2)n1C | 1 | -4 | 1 | 17 | -3 | · | ·
O=C(NC1(O)C(=O)c2ccccc2C1=O)c1c(Cl)cccc1Cl | 5 | 71* | 24* | 96* | 79* | 37* | 79* | Apaf-1 inh conf2=97*;Rh110 quench=4;Apaf1 inh interf=>100
COc1cc(C2C(C#N)=C(N)Oc3n[nH]c(-c4cccnc4)c32)cc(Br)c1O (stereo unspecified) | -3 | 31* | 21* | 9 | 14 | -4 | -4
COc1ccc(/C=N/Nc2nncn2N)cc1Br | 6 | 75* | 53* | 27 | 29 | 3 | 8
O=C(CSc1nnc(COc2ccc(Cl)cc2)n1Cc1ccco1)Nc1ccc(OCc2ccccc2)cc1 | -1 | 6 | · | · | · | · | ·
CCOC(=O)[C@@]12CN(C(=O)OC(C)(C)C)CC=C1N(Cc1ccc(OC)cc1)C(=O)[C@H]2CC(=O)N1CCN(C(=O)c2ccco2)CC1 | -1 | 13 | · | · | · | · | ·
CCc1ccc(C(O)c2ncc(-c3ccccc3C(F)(F)F)[nH]2)cc1 (stereo unspecified) | 0 | 12 | · | · | · | · | ·
CN1/C(=C\C(=O)c2cccs2)C(C)(C)c2ccccc21 | 0 | -9 | -3 | 10 | -4 | · | ·
Cc1[nH][nH]c(=O)c1C(c1ccc(-c2cccc(C(=O)O)c2)o1)c1c(C)[nH][nH]c1=O | 21 | 63* | 33* | 78* | 33 | -12 | 31* | Apaf-1 inh conf2=31;Rh110 quench=9
CCCC[C@H]1C2CC(OC(=O)Nc3ccc(C(F)(F)F)cc3)C(C2)[C@H]2CCCCN21 (stereo partly specified) | 2 | 2 | · | · | · | · | ·
CSC1=NSC2=NC(=O)/C(=C/c3coc4ccccc4c3=O)C(=N)N12 | 17 | -8 | -25 | · | -82 | · | ·
CCCOc1ccc(-c2nc(CSCC(=O)NC3CC3)c(C)o2)cc1 | -4 | -4 | · | · | · | · | ·
CSc1nsc(/C=C/Nc2ccc(F)cc2)c1C#N | 1 | 3 | -9 | 9 | 3 | · | ·
